CHRM1 antagonist: human CHRM1 antagonism | actives 1.3% (n = 360,000) | CHO-K1 hM1, Fluo-8 calcium fluorescence, ACh EC80 antagonist | AID 588852 | inhibition, % at 3 µM | P11229;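 active = percent inhibition above its own plate's cutoff, namely the mean of that plate's compound wells plus 3 SD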;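 also: peak over basal fluorescence ratio during 140 s after agonist addition; 0% = ACh EC80 plus DMSO and 100% = DMSO alone without agonist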
Target sequence (P11229 whole entry, looked up): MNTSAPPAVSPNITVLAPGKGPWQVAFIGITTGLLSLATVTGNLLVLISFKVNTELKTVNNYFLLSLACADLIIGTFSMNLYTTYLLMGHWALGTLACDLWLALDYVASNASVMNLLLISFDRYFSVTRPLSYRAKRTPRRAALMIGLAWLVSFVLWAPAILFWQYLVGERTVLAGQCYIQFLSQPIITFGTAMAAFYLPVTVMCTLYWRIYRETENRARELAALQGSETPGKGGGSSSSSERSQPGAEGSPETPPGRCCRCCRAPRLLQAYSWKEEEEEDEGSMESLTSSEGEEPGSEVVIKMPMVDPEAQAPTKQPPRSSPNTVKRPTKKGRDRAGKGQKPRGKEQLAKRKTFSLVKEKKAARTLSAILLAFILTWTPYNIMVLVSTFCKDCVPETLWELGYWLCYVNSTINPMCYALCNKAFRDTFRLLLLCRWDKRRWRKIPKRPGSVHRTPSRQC
CHRM5 agonist: CHRM5 agonism in calcium assay; P08912; CHO-K1 hM5 cells, Fluo-8 calcium fluorescence; 0% DMSO wells, 100% maximal acetylcholine response; activation, % at 3 µM; actives 0.19% (n = 360,000);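 active = activation above the run's mean over test compounds plus 3 SD, cut at about 23% in these data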;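 also: signal is peak over basal fluorescence ratio across the kinetic read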
CHRM5 PAM: CHRM5 positive allosteric modulation; activation, % at 3 µM; actives 0.3% (n = 360,000); CHO-K1 hM5, Fluo-8 calcium, ACh EC20 PAM; 0% = ACh EC20, 100% = ACh EC100;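 active = activation above the run cutoff, the mean activation of all test compounds plus 3 SD, cut at about 18% in these data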
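System: CHO-K1 hM5 cells. Reagent: acetylcholine, EC20 level. Compound dosing: single dose, 3 µM nominal final test concentration. Timing: Post-acetylcholine fluorescence recording 140 s. Detection: Fluo-8 calcium fluorescence. Read-out: % activation, ACh-normalized. Benchmarks: ACh EC20 and EC100 wells. Repeats: singlicate, one well per test compound.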
M1 PAM: positive allosteric modulators of human M1 muscarinic receptor; activation, % at 3 µM; P11229; AID 588819; CHO-K1 hM1, Fluo-8 calcium fluorescence, ACh EC20; 0% = ACh EC20, 100% = maximal ACh; actives 0.088% (n = 360,000); in the data active = activation above about 19%, passing the limit was not always enough
CHRM1 agonist: human M1 muscarinic receptor agonism | actives 0.33% (n = 360,000) | activation, % at 3 µM | AID 588814 | CHO-K1 hM1, Fluo-8 calcium fluorescence, agonist mode; 0% DMSO, 100% acetylcholine EC100 | P11229;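 active = activation above the run's mean compound activation plus 3 SD, cut at about 16% in these data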;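 also: peak over basal fluorescence ratio within a 140 s kinetic read after compound addition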
M5 antag: CHRM5 antagonism in calcium assay | AID 624040 | inhibition, % at 3 µM | actives 0.59% (n = 360,000) | CHO-hM5 cells, Fluo-8 calcium fluorescence, ACh EC80;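 active = inhibition above a per-plate cutoff, the mean of that plate's test compounds plus 3 SD, cut at about 27% in these data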;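 also: 0% = acetylcholine EC80 with DMSO and 100% = DMSO without agonist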
The depositor's hits bear a star. Shown are actives, neighbours in structure and some others; about 2.2% of the full set was active somewhere.

What do the screens show for `O=C(Nc1cccc(C(F)(F)F)c1)Oc1ccccc1N1CCOCC1`?
CHRM1 antagonist: -8; CHRM5 agonist: 1; CHRM5 PAM: -9; M1 PAM: 6; CHRM1 agonist: 2; M5 antag: 19

What do the screens show for `COc1ccc(CSc2nnc3[nH]c(=O)cc(N)n23)cc1`?
CHRM1 antagonist: -4; CHRM5 agonist: -7; CHRM5 PAM: -13; M1 PAM: 11; CHRM1 agonist: -2; M5 antag: 35*

How did Cc1cc(Br)ccc1OCCCCN1CCCCC1 do in these assays?
CHRM1 antagonist: 42*; CHRM5 agonist: -8; CHRM5 PAM: -11; M1 PAM: -26; CHRM1 agonist: -9; M5 antag: 2

Results for CC1CCCCN1C/C=C/c1ccccc1[N+](=O)[O-] (stereo unspecified) ?
CHRM1 antagonist: 86*; CHRM5 agonist: -12; CHRM5 PAM: -21; M1 PAM: -23; CHRM1 agonist: -7; M5 antag: 11

How did COc1ccc(CC(N)c2csc(Nc3cccc(OC)n3)n2)cc1 (stereo unspecified) do in these assays?
CHRM1 antagonist: 0; CHRM5 agonist: 6; CHRM5 PAM: 2; M1 PAM: 4; CHRM1 agonist: 7; M5 antag: 2

What do the screens show for `N#Cc1c(NC(=O)/C=C/C(=O)O)sc2c1CCN(Cc1ccccc1)C2`?
CHRM1 antagonist: -13; CHRM5 agonist: -6; CHRM5 PAM: -1; M1 PAM: 4; CHRM1 agonist: -10; M5 antag: 1

How did O=c1ccc2c(-c3ccccc3)c3ccc(O)cc3oc-2c1 do in these assays?
CHRM1 antagonist: 104*; CHRM5 agonist: 797*; CHRM5 PAM: -26; M1 PAM: -30; CHRM1 agonist: active; M5 antag: 86*

How did CN(Cc1ccon1)C(=O)c1ccc2nc(Cc3cccc(Cl)c3)oc2c1 do in these assays?
CHRM1 antagonist: -1; CHRM5 agonist: 3; CHRM5 PAM: 19*; M1 PAM: 17; CHRM1 agonist: 7; M5 antag: -24

Results for O=C(NCc1ccco1)c1cccc(NS(=O)(=O)c2ccccc2F)c1 ?
CHRM1 antagonist: -1; CHRM5 agonist: 5; CHRM5 PAM: 19*; M1 PAM: 1; CHRM1 agonist: -5; M5 antag: 21

What do the screens show for `Cc1cccc(C(=O)OC(C)C(=O)NCC2CCCCC2)c1O` (stereo unspecified)?
CHRM1 antagonist: -7; CHRM5 agonist: 3; CHRM5 PAM: 9; M1 PAM: 9; CHRM1 agonist: -4; M5 antag: 2

What do the screens show for `O=S(=O)(c1ccc(Br)cc1)N1CCCc2ccccc21`?
CHRM1 antagonist: 0; CHRM5 agonist: -1; CHRM5 PAM: -4; M1 PAM: -7; CHRM1 agonist: -6; M5 antag: 3

What do the screens show for `COc1ccc2c(c1)Sc1ccccc1N2CCN(C)C`?
CHRM1 antagonist: 48*; CHRM5 agonist: -8; CHRM5 PAM: -20; M1 PAM: -22; CHRM1 agonist: -4; M5 antag: 14

What do the screens show for `Cc1ccc2c(c1)Oc1ccccc1C=C2C(=O)O`?
CHRM1 antagonist: -13; CHRM5 agonist: -1; CHRM5 PAM: 2; M1 PAM: 13; CHRM1 agonist: -4; M5 antag: 6

How did CCN1CCN(c2ccc(NC(=O)c3ccccc3F)cc2Cl)CC1 do in these assays?
CHRM1 antagonist: 84*; CHRM5 agonist: -18; CHRM5 PAM: -26; M1 PAM: -28; CHRM1 agonist: -9; M5 antag: 12

How did COC(=O)c1cc(NC(=O)Nc2ccccc2)ccc1Cl do in these assays?
CHRM1 antagonist: 22; CHRM5 agonist: 8; CHRM5 PAM: -19; M1 PAM: -12; CHRM1 agonist: 3; M5 antag: 31*
